A short description of assay [1]: S. cerevisiae growth inhibition in permissive medium (OD615), pilot counter-assay for S. cerevisiae lifespan shortening project, permissive growth control (AID 705;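 active = growth inhibition above 25% in both replicates, a cutoff set 3 SD above the mean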). Conditions: OD615, 24 h, at 10 µM, hits give high values. The essentials:
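assay system = Saccharomyces cerevisiae strain carrying genetically modified DeaD replicative-lifespan system | technique = absorbance (optical density) at 615 nm | buffer or medium = permissive raffinose/galactose medium | timing = cells pre-grown 4 h, then 24 h compound exposure, 30 °C humidified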

Assay [2] can be described thus: S. cerevisiae growth inhibition in restrictive medium, OD615, pilot screen, restrictive growth control, yeast lifespan reduction project (AID 706;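 active = growth inhibition above a set limit, 3 SD over mean compound inhibition, in both replicates, cut at about 43% in these data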;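 also: modified DeaD lifespan yeast strain shifted to restrictive glucose medium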). Conditions: OD615, 48 h, at 10 µM, hits give high values. The essentials: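 System: modified S. cerevisiae. Buffer or medium: CSMM-D glucose medium. Incubation: 4 h pre-growth plus 48 h compound exposure, 30 °C. Detection: absorbance (optical density) measured at 615 nm.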

Assay [3] in a line: doxorubicin toxicity protection in MRP-1 cells – H69AR cells, CellTiter-Glo, duplicate, MRP-1 activator project, pilot screen (AID 807;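 active = viability increase at or above a cutoff of the median across tested compounds plus 3 SD, cut at about 8.5% in these data, passing the limit was not always enough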;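 also: compound pretreatment 18-22 h then 72 h combined with doxorubicin; 0% = doxorubicin alone and 100% = vehicle without doxorubicin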). Conditions: H69AR viability with doxorubicin, CellTiter-Glo luminescence; at 10 µM; hits give high values. Background: Cellular ATP, detected with luciferase, serves as a proxy for viable cell number.
A short description of assay [4]: viability of HCT116 without oncogenic beta-catenin – human colon tumor cells, pilot screen (AID 823;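 active = cell viability at or below a set limit in both duplicate runs, the limit being the all-compound median minus 4 SD, cut at about 23% in these data, passing the limit was not always enough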;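 also: 0% = wells killed by 20 µM Hyamine and 100% = untreated DMSO cell wells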). The note with it: HCT116 beta-catenin knockout viability, CellTiter-Glo, 60 h; at 10 µM; hits give low values.
The nature of assay [5]: viability of PTEN-null HCT116 cells – cell-based, HCT116 clonal line, CellTiter-Glo, pilot screen (AID 824;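 active = viability at or below 27.92% in each of two runs, the all-compound median minus 4 SD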;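 also: 0% = 20 µM Hyamine control and 100% = vehicle cell control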). The note with it: HCT116 PTEN-deleted viability, 60 h, at 10 µM, hits give low values.
The nature of assay [6]: RAM pathway blockade in budding yeast – dse1pr::URA3 reporter, 5-FOA selection, pilot screen (AID 869;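 active = inhibition over a set limit, the all-compound mean plus 3 SD, in both replicate runs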;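 also: 0% = DMSO wells with no growth and 100% = 10 µM 1-NA-PP1 with full growth; RAM network block rescues cells from 5-FOA so hits raise OD615 growth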). Conditions: S. cerevisiae dse1pr::URA3 5-FOA growth, OD615, 2 d; at 10 µM; hits give high values; strain carries analog-sensitive mutant Cbk1 kinase.
The nature of assay [7]: RAM signaling pathway blockade in yeast – S. cerevisiae, Pdr1DBD-CYC8 efflux-inhibited sensitized strain, primary screen (AID 1298).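 Also: 0% = DMSO untreated cells without growth and 100% = 10 µM 1-NA-PP1 full growth; higher means more yeast growth rescued from 5-FOA killing.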 The note with it: S. cerevisiae cbk1-as DSE1-URA3 strain, 5-FOA growth OD615, 2 d; at 50 µM; hits give high values.

A number with no mark means an inactive call. Inconclusive results are not listed. Activity calls are given as the source filed them.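 The calls were made as follows, unless noted: active = RAM network inhibition above 8.4% in each of two replicates, 3 SD over the compound average; inconclusive = above 8.4% inhibition in only one replicate; inactive = 8.4% inhibition or less in each replicate.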

Regarding `CCOc1ccc(NC(=O)CSc2nnc(Cc3cccn3C)n2-c2ccc(F)cc2)cc1`, the figures for the growth inhibition in assay [1] and in assay [2] were 11.1% and 19.2%, respectively. In assay [3], the viability increase is -4.64%. Besides, the viability (commonly a read-out of living cells in per cent, often relative to untreated cells) in assay [4] is 95.7%; in assay [5], 91%. In assay [6], the inhibition (commonly the change of the read-out against control, counted positive when it falls) is 1.56%. Moreover, the RAM network inhibition in assay [7] is 6.97%.
For `Cc1ccc(C(=O)Nc2cccc(C(=O)O)c2)cc1S(=O)(=O)N1CCCCC1`, the growth inhibition in assay [1] was 5.02%; in assay [2] it was 11.4%. The viability increase in assay [3] was 0.18%. Also, the results for the viability in assay [4] and in assay [5] were 96% and 100%, respectively. The inhibition in assay [6] is 1.35%. Also, in assay [7], the RAM network inhibition is 0.1%.
As for `Cc1n[nH]c(=O)nc1NCc1ccccc1`, the values for the growth inhibition in assay [1] and in assay [2] were -8.25% and -29%, respectively. Moreover, in assay [3], the viability increase was -0.55%. Also, the values for the viability in assay [4] and in assay [5] were 95% and 93.9%, respectively. The inhibition in assay [6] was 1.48%. Also, in assay [7], the RAM network inhibition is 0.91%.
`CCOC(=O)c1c(NC(C)=O)no[n+]1[O-]`: the growth inhibition in assay [1] was -14.2%; in assay [2], -12.3%. The viability increase in assay [3] is -2.24%. Further, the viability is 104% in assay [4] and 97.1% in assay [5]. The inhibition in assay [6] was 0.795%. Besides, in assay [7], the RAM network inhibition is 5.03%.
`CCOc1ccccc1N(CC)C(=O)Cn1ncc2c(=O)oc3ccccc3c21`: the results for the growth inhibition in assay [1] and in assay [2] were -11.6% and -7.42%, respectively. Moreover, the viability increase in assay [3] was -1.85%. The viability in assay [4] was 95.7%; in assay [5], 96.2%. For the same molecule, the inhibition in assay [6] was -0.255%. In addition, the RAM network inhibition in assay [7] was 4.3%.
As to `CC1Oc2ccccc2C=C1C1/C(=C(/O)c2ccccc2)C(=O)C(=O)N1CCCN(C)C` (stereo not drawn), the growth inhibition is -3.27% in assay [1] and 2.81% in assay [2]. In addition, the viability increase in assay [3] was -2.78%. For the same molecule, the values for the viability in assay [4] and in assay [5] were 95.6% and 97%, respectively. Also, the inhibition in assay [6] is -0.25%. For the same molecule, in assay [7], the RAM network inhibition was 0.77%.
As for `CCCN(CCC)CCCNC(=O)c1cc2c(=O)n(C)c3ccccc3c2n1C`, the values for the growth inhibition in assay [1] and in assay [2] were -3.03% and -4.35%, respectively. Also, in assay [3], the viability increase was -6.97%. For the same molecule, the viability was 72.5% in assay [4] and 77.1% in assay [5]. For the same molecule, the inhibition in assay [6] was 1.22%. In addition, the RAM network inhibition in assay [7] is 3.47%.
Consider `CCc1ccccc1N1CSC2=C(C#N)C(c3ccccc3F)CC(=O)N2C1` (stereo not drawn), for which the figures for the growth inhibition in assay [1] and in assay [2] were -2.74% and 35.3%, respectively. For the same molecule, in assay [3], the viability increase is -7.03%. Also, the viability in assay [4] is 78.8%; in assay [5], 76.5%. In addition, in assay [6], the inhibition was 0.905%. Moreover, the RAM network inhibition in assay [7] is 4.09%.
With `CNC(=O)CN1C(=O)c2ccccc2S1(=O)=O`, the growth inhibition in assay [1] is -5.12%; in assay [2], 1.27%. Also, the viability increase in assay [3] was -0.6%. Besides, the viability in assay [4] is 101%; in assay [5] it was 98.9%. In addition, the inhibition in assay [6] is 2.51%. In assay [7], the RAM network inhibition is 2.32%.
For the molecule `COc1ccc(C(=S)N(C)C)cc1OC`, the growth inhibition was 11.9% in assay [1] and 16.9% in assay [2]. The viability increase in assay [3] is -0.25%. The viability was 98.8% in assay [4] and 98.6% in assay [5]. In assay [6], the inhibition was 3.66%. Besides, the RAM network inhibition in assay [7] was 1.53%.
Consider `O=C(NCc1ccc2c(c1)OCO2)c1cc2c(s1)CSC2`, for which the growth inhibition was -4.81% in assay [1] and 3.8% in assay [2]. For the same molecule, the viability increase in assay [3] was -1.75%. The values for the viability in assay [4] and in assay [5] were 99.2% and 95.5%, respectively. Besides, the inhibition in assay [6] was 1.75%. In assay [7], the RAM network inhibition is 0.94%.
`O=C(NCc1ccco1)C1CCN(S(=O)(=O)c2cccc3cccnc23)CC1`: the results for the growth inhibition in assay [1] and in assay [2] were 5.31% and 5.93%, respectively. For the same molecule, in assay [3], the viability increase was -2.72%. Further, the viability is 99.4% in assay [4] and 93.8% in assay [5]. The inhibition in assay [6] is 2.12%. In assay [7], the RAM network inhibition was 2.63%.
Regarding `Cc1csc2nc(CNC(=O)C3CCCCC3)cn12`, the growth inhibition in assay [1] was -16.4%; in assay [2], -13.2%. Moreover, in assay [3], the viability increase was -3.04%. The viability in assay [4] is 105%; in assay [5], 97.2%. For the same molecule, the inhibition in assay [6] was 0.93%. Also, in assay [7], the RAM network inhibition was 0.53%.
For `CC(C)(C)c1nnc2sc(SCC(=O)c3cccs3)nn2c1=O`, the growth inhibition in assay [1] is -4.01%; in assay [2], -13.1%. Further, in assay [3], the viability increase was -6%. Further, the viability in assay [4] was 71.1%; in assay [5], 81.8%. Also, in assay [6], the inhibition is 2.62%. For the same molecule, in assay [7], the RAM network inhibition is 5.25%.
Turning to `COc1ccccc1-c1c(C)nn2c(N3CCCCCC3)cc(C)nc12`, the growth inhibition was -5.18% in assay [1] and -3.49% in assay [2]. Also, the viability increase in assay [3] is -7.77%. Further, the viability is 6.78% (active) in assay [4] and 7.98% (active) in assay [5]. In addition, the inhibition in assay [6] is 1.42%. For the same molecule, the RAM network inhibition in assay [7] was -0.76%.
In the case of `CC1(C)Cc2ccccc2-c2nc(NCCO)n(-c3ccccc3)c(=O)c21`, the values for the growth inhibition in assay [1] and in assay [2] were -7.5% and -15.2%, respectively. For the same molecule, the viability increase in assay [3] is -2.92%. Also, the values for the viability in assay [4] and in assay [5] were 84.8% and 83%, respectively. Besides, the inhibition in assay [6] was -0.14%. Moreover, in assay [7], the RAM network inhibition is 3.93%.
Turning to `COc1cc(C2NC(=O)N(C)C3=C2C(=O)CCC3)cc(OC)c1OC` (stereo not drawn), the values for the growth inhibition in assay [1] and in assay [2] were -3.03% and -17.1%, respectively. Besides, the viability increase in assay [3] is -0.05%. The viability in assay [4] is 104%; in assay [5] it was 99%. Besides, in assay [6], the inhibition is 2.73%. In assay [7], the RAM network inhibition is 4.71%.
As to `CCCCSc1nnc(C)c(=O)[nH]1`, the growth inhibition was -8.76% in assay [1] and -12.2% in assay [2]. For the same molecule, in assay [3], the viability increase is -0.85%. The figures for the viability in assay [4] and in assay [5] were 97.6% and 102%, respectively. Also, the inhibition in assay [6] was 1.26%. For the same molecule, the RAM network inhibition in assay [7] was 7.32%.
For `CCOc1cc2[nH]c(=O)n(Cc3ccc(C(=O)NCCOC)cc3)c(=O)c2cc1OCC`, the results for the growth inhibition in assay [1] and in assay [2] were -16.2% and -6.54%, respectively. The viability increase in assay [3] is -1.54%. In addition, the viability in assay [4] is 97.8%; in assay [5], 95.2%. In assay [6], the inhibition was 0.03%. Also, in assay [7], the RAM network inhibition is 6.22%.
`O=C(CN1CCCCC1)Nc1nnc(-c2ccccc2)s1`: the results for the growth inhibition in assay [1] and in assay [2] were -11.4% and -5.87%, respectively. Besides, the viability increase in assay [3] is 1.16%. Further, the viability is 95.2% in assay [4] and 98.5% in assay [5]. In addition, in assay [6], the inhibition was 0.38%. Moreover, the RAM network inhibition in assay [7] was 0.64%.
For `O=C(O)CCC(C(=O)O)n1c(O)c(C2=c3ccccc3=NC2=O)sc1=S` (stereo not drawn), the growth inhibition is -5.76% in assay [1] and -1.01% in assay [2]. Also, the viability increase in assay [3] was -4.54%. Also, the results for the viability in assay [4] and in assay [5] were 97.7% and 95.3%, respectively. The inhibition in assay [6] was 2.23%. In addition, in assay [7], the RAM network inhibition is -0.11%.
Consider `O=C(NCCCN1CCN(c2ccccc2F)CC1)C1CCC(=O)N1C1CCCC1` (stereo not drawn), for which the growth inhibition in assay [1] was -13%; in assay [2] it was -1.25%. The viability increase in assay [3] is -2.46%. Moreover, the values for the viability in assay [4] and in assay [5] were 102% and 93.6%, respectively. In assay [6], the inhibition was 1.08%. Further, the RAM network inhibition in assay [7] is 5.85%.
For `CCN(CC)CCCN1C(=O)C(O)=C(C(=O)c2ccc(C)o2)C1c1cccs1` (stereo not drawn), the growth inhibition is 0.37% in assay [1] and -6.93% in assay [2]. For the same molecule, the viability increase in assay [3] is -4.04%. In addition, the viability was 97.5% in assay [4] and 96.2% in assay [5]. Also, the inhibition in assay [6] was 2.01%. Besides, the RAM network inhibition in assay [7] is 2.8%.
As for `COc1ccc(-c2nc(-c3ccc(Br)o3)no2)cc1OC`, the growth inhibition in assay [1] is -7.45%; in assay [2] it was -17.9%. Besides, in assay [3], the viability increase is -0.69%. Besides, the viability in assay [4] was 86.3%; in assay [5], 78.6%. Besides, in assay [6], the inhibition is 0.88%. Moreover, the RAM network inhibition in assay [7] is 2.25%.

These data come from PubChem BioAssay.
